Screening results from PubChem.
This is a sample that favours compounds with a hit; in the whole collection about 2.7% have one here.
ABCB1 inh: inhibitors of human ABCB1 transporter, ABCG2 counter-screen | inhibition, % at 6.6 µM | 0.067% of 190,000 active | P08183 | CCRF-Adr cells, JC-1 efflux, flow cytometry; in the data active means inhibition above about 40%;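 further: higher value means more JC-1 retained so stronger ABCB1 efflux block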
ABCG2 inh: blocks JC-1 efflux by human ABCG2 transporter; Q9UNQ0; IgMXP3 cells, flow cytometry; inhibition, % at 6.6 µM; 0.1% of 190,000 active;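 active means inhibition above 80%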
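Times: 10 min at 25 °C | Test system: Two drug-resistant human cell lines, ABCG2 and ABCB1 | Quantity: 3 million cells/mL final, two lines in 1:1 ratio | Signal: Flow cytometry, 530 nm JC-1 signal | Dosing: Compound at 6.6 µM | Controls: Nicardipine and DMSO wells | Reagent: JC-1 as fluorescent efflux pump substrate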
DTT redox prof: compounds producing H2O2 with reducing agent – biochemical, NIH compound library profiling, artefact control for MLSCN library redox annotation, primary screen; DTT-dependent redox cycling H2O2, phenol red/HRP absorbance; 100% = 100 µM peroxide control, 0% = buffer; AID 878; 0.03% of 200,000 active; activation, % at 10 µM;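 active means activation of at least 50% relative to the plate's high and low controls in the primary single-dose screen; inactive means activation below 50%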;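 further: compound incubated with DTT at 0.8 mM final as the reducing agent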
Measles CPE: protection of cells from measles virus | Measles virus-infected cells, CPE protection, absorbance | protection (pct of control), % at 4 µM | 1.5% of 140,000 active; in the data active means protection mostly above about 24%, no sharp cut-off; inactive means mostly below about 26%
FLuc stim CS: affects firefly luciferase, flagging false hits in luciferase stimulation screens; activation factor at 10 µM; ATPlite luciferase biochemical, luminescence, 10 min; 0 = ATP-free wells, 1 = DMSO control; P08659; 200,000 tested, under 10 active;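 active means luciferase activation factor, scaled between plate controls, of at least 2 with compound at 10 µM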
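System: luciferase plus luciferin reagent, cell-free; medium: PBS as buffer for the ATP substrate; dosing: test compounds dosed from 2 mM stocks in 100% DMSO; timing: 10 min post-reagent at room temperature; measured by: luminescence measurement of luciferase light output; evaluation: luciferase activation, seen as luminescence increase over controls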
FLuc inh counter: counter-screen for luciferase assay inhibitors: firefly luciferase inhibition; inhibition, % at 10 µM; AID 1006; P08659; ATPLite firefly luciferase biochemical luminescence, 10 min; 1.5% of 200,000 active;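 active means inhibition above about 50% when tested at 10 µM, limit read from the data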
Large screens that a line does not name were inactive.

CCn1c(=O)[nH]c(=O)c2c(N)c(C(=O)c3ccccc3OC)sc21	none
C(=N\NC1=Nc2cccc3cccc1c23)/c1cccnc1	FLuc inh counter 59.6 (no result: Measles CPE)
Cc1cc(N2CCCCC2)n2ncc(-c3ccc(Cl)cc3)c2n1	none
Cc1cc(C2=NNC(=NC3CC3)SC2)c(C)n1-c1c(C)n(C)n(-c2ccccc2)c1=O	none
CCCN1C(=O)/C(=C/c2c(NCCCOCC)nc3c(C)cccn3c2=O)SC1=S	ABCB1 inh 68
CCCSc1nnc(CSc2nc(C)cc(C)n2)n1C	none (no result: Measles CPE)
O=c1[nH][nH]c2cc(=O)n(-c3ccc(Cl)cc3)nc12	none (no result: Measles CPE)
COc1ccc2oc(=O)c(C(=O)OCC(=O)c3ccc([N+](=O)[O-])cc3)cc2c1	none (no result: Measles CPE)
Cc1sc2nc(-c3cccnc3)nc(Cl)c2c1-c1ccccc1	none
O=C(NCCN1CCOCC1)c1ccc(NC(=O)C2COc3ccccc3O2)cc1 (configuration not stated)	none (no result: Measles CPE)
CC1CN(C(=O)COC(=O)c2nn(-c3ccccc3)c(=O)c3ccccc23)CC(C)O1 (configuration not stated)	none (no result: Measles CPE)
CCc1cccc(NC(=O)Cn2cccc2)c1	Measles CPE 50
O=C(CSc1nc2cc(Cl)ccc2s1)N1CCN(C(=O)c2ccco2)CC1	Measles CPE 61.3
Cc1cccc(C(=O)N/N=C/c2ccc3c(c2)OCO3)n1	none
COC(=O)COC(=O)c1ccc(-n2nnnc2SC)cc1	Measles CPE 53.7
Cc1ccc(C(=O)Nc2ccc(Cl)cn2)cc1	FLuc inh counter 74
COc1ccccc1Nc1ncc(C(=O)N2CCN(Cc3ccc(OC)c(OC)c3OC)CC2)c2ccccc12	none (no result: Measles CPE)
CNC(=S)N1C2CCC1CC(NC(=O)NC13CC4CC(CC(C4)C1)C3)C2 (configuration not stated)	none
COc1cc(/C=N\n2nnnc2N)ccc1OCc1ccc(F)cc1	Measles CPE 59.7
COc1cc(CNC(C)C)c(Br)cc1OC1CCCC1	none (no result: Measles CPE)
CN(C)c1ccc(C(=O)NC2(N3CCC3=O)CCCC2)cc1	none (no result: Measles CPE)
COC(=O)c1nn(-c2ccc(Cl)cc2)c(=O)cc1Sc1ccccn1	Measles CPE 28
O=C(/C=C/Nc1ccc(F)c(F)c1)c1cccs1	FLuc inh counter 80
CCc1cc(=O)[nH]c(SCCC(F)=C(F)F)n1	none (no result: Measles CPE)
CC(C)NC(=S)N1CCN(C/C=C/c2ccccc2)CC1	none (no result: Measles CPE)
S=C(c1ccc(-c2ccc(Cl)cc2)o1)N1CCCCC1	FLuc inh counter 71
COc1ccc2c(c1)CC/C2=N\OC(=O)c1cccc(C)c1	FLuc inh counter 78
CCn1c(Cc2ccccc2)nnc1SCC(=O)Nc1ccc(OC)cc1	none
CC(=O)Nc1ccccc1C(=O)C(=O)Nc1ccc(C(=O)N2CCOCC2)cc1	none (no result: Measles CPE)
COC(=O)C1=C(NC(=O)CCCCl)CCS1	Measles CPE 50
CCOC(=O)Nc1cc(C(=O)OC)ccc1C	Measles CPE 32.6
Cc1cccc(/C=N/Nc2nncc3ccccc23)c1	FLuc inh counter 94 (no result: Measles CPE)
CCOC(=O)CCCNC(=O)CSc1nc2ccc(OCC)cc2[nH]1	none (no result: Measles CPE)
Cc1ccc(C(=O)n2nc(-n3cccc3)c3c(C)cc(C)nc32)cc1	none (no result: Measles CPE)
Cc1ccc(-n2c(C)cc(C3=NNC(=NC4CC4)SC3)c2C)cc1C	Measles CPE 74.0, FLuc inh counter 63.2
COc1ccnc(Oc2ccc(F)cc2)c1C(=O)N/C=N/OCc1ccc(F)cc1Cl	none
CCCCNC(=O)C1=C(N)C(C(=O)Nc2ccc(C)c(S(=O)(=O)N3CCCCC3)c2)SC1=Nc1ccc(C)cc1C (configuration not stated)	none
COc1ccc(N/N=C(/N=Nc2nc(C)cc(=O)[nH]2)c2ccccc2)cc1	FLuc inh counter 73
O=C(CSC(=S)N1CCSCC1)c1ccc(Cl)cc1	none (no result: Measles CPE)
CC(C)C(=O)Nc1ccc(C(=O)N2CCCCCC2)cc1	Measles CPE 39
COC(=O)/N=C/c1c(NCc2ccccc2)nc2c(C)cccn2c1=O	none (no result: Measles CPE)
Cn1/c(=N/N=C/c2ccc(N3CCOCC3)cc2)sc2ccccc21	none (no result: Measles CPE)
O=C(Nc1nc(-c2ccc(F)c(F)c2)cs1)c1ccc(OCC2CCCO2)cc1 (configuration not stated)	none
CN(C)c1ccc(C(=O)/C=C/c2ccccc2)cc1	FLuc inh counter 78 (no result: Measles CPE)
O=c1c2ccccc2nnn1CSc1nnc2sc3ccccc3n12	Measles CPE 41, FLuc inh counter 58
O=C(NCc1ccccc1)c1cccc(Br)n1	Measles CPE 44.4
Cc1cc(/C=N/NC(=O)C(=O)NCc2ccccn2)c(C)n1-c1ccccc1	FLuc inh counter 58.4
CCSc1ccc(-c2ccc(C)cc2)nn1	FLuc inh counter 87.7 (no result: Measles CPE)
